Data from ChEMBL document CHEMBL4513216, “Probing the Open Global Health Chemical Diversity Library for Multistage-Active Starting Points for Next-Generation Antimalarials” (ACS Infect Dis, 2020).

assay: Toxicity liver stage against HepG2, at 10uM; type: cell-based; design: test concentration 10 uM, cell line HepG2-A16-CD81EGFP; details: human, HepG2-A16-CD81EGFP cells; read-out: INHIBITION
Outline: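 Uninfected HepG2-A16-CD81EGFP cells, 3 × 10^3 per well, 1536-well, plated on prespotted compound at 10 μM final, parasite-free screening media added to match infected plates; puromycin 10 μM positive, DMSO 0.5% negative; run in parallel with 48 h PbLuc assay at 37 °C, 5% CO2; viability by CellTiter-Glo luminescence, normalized to controls.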

Row | SMILES | cytotoxicity at 10 µM [%]
1 | COc1ccc2nc(C[C@@H]3C[C@@H](C(C)C)[C@H](CN(C)C)C=C3C)[nH]c2n1 | 5.09
2 | CC(=O)N1CCC(=O)N(C2CCCC2)Cc2ccccc21 | -6.09
3 | Cc1occc(=O)c1OCc1noc(C(=O)NC(C)C)n1 | 4.6
4 | CC1(C)OCC2(CO1)CN(C(=O)c1ccccc1Cl)C2 | -4.21
5 | O=S(=O)(c1ccccc1F)N1CCC(Oc2cccnn2)CC1 | 0.388
6 | Cc1ccnc(OC[C@]23COC[C@H]2CN(C(=O)c2ccnn2C)C3)n1 | 3.16
7 | Cn1cc(S(=O)(=O)N2CCN(S(=O)(=O)c3ccc(Br)s3)CC2)cn1 | 11.8
8 | CCn1nc(C)c2nc(C)nc(N(C)Cc3ccco3)c21 | 4.23
9 | Nc1no[n+]([O-])c1C(=O)NCc1cccnc1 | 5.93
10 | O=C(COCc1nc(-c2ccncc2)no1)N1CCCCCC1 | -8.83
11 | CC(C)C(=O)N1CCC([C@@H]2C[C@H](C(F)F)n3ncnc3N2)CC1 | 6.21
12 | Cc1nn(C)cc1CN1CCCC(n2c(=O)oc3ccccc32)C1 (stereo unspecified) | 3.33
13 | Cc1cc(C)nc(C2CCCN2S(=O)(=O)N2CCOCC2)n1 (stereo unspecified) | 0.55
14 | N#Cc1ccc(CN2CCCC3(Cc4ccccc4CNC3=O)C2)cc1 (stereo unspecified) | 11.8
15 | CN1CCN(C)c2cc(NC(=O)c3cc[nH]n3)ccc2C1 | -10.9
16 | Cn1c(CO)cnc1SC(C(=O)NC1CC1)c1ccccc1 (stereo unspecified) | -56
17 | CN(C)c1cccc(C(=O)N2CCCc3cc(OC(F)(F)F)ccc32)c1 | -44.4
18 | CC1Oc2c(cccc2C(=O)N2CCN(CC(C)(C)O)CC2)NC1=O (stereo unspecified) | -8.9
19 | CCOc1cncc(NCCc2nnc3ccccn23)n1 | 9.84
20 | Cc1nnc2ccc(N3CCN(Cc4nccn4C)CC3)nn12 | 13.3
21 | Cc1nnc(C(C)N2CCCN(Cc3noc(C4CC4)n3)CC2)o1 (stereo unspecified) | -21.2
22 | COC(=O)CCN(CC1CCCO1)C(=O)Cc1ccc(OC)c(OC)c1 (stereo unspecified) | 4.08
23 | N#CCCCOc1cccc(CN2CCCC2c2ccc[nH]2)c1 (stereo unspecified) | -14.5

Row | SMILES | cytotoxicity at 10 µM [%]
24 | CC(NC1(CNC(=O)NC2CC2)CCOCC1)c1ccccc1 (stereo unspecified) | 10.2
25 | Cn1cnnc1C1CCN(C(=O)CCCOCc2ccccc2)CC1 | -7.06
26 | CCCC(NC(=O)c1ccc(C)cc1C)c1nnn[nH]1 (stereo unspecified) | -3.82
27 | Cc1nc(C2CCCN(C(=O)c3sc(C)nc3C)C2)no1 (stereo unspecified) | -1.96
28 | Cc1n[nH]c(C2CN(CC(=O)NCCc3ccccc3C)CCO2)n1 (stereo unspecified) | -3.94
29 | Cc1[nH]c(=O)sc1S(=O)(=O)N1CCCC1C(=O)NC1CC1 (stereo unspecified) | 5.36
30 | Cn1cc(S(=O)(=O)NC(CO)Cc2c[nH]c3ccccc23)cn1 (stereo unspecified) | -7.37
31 | CC(c1nc(C2CC2)no1)N(C)Cc1ccc(Cl)cc1 (stereo unspecified) | 3.74
32 | Fc1ccc(Br)c(NCc2nnsc2Cl)c1 | 14.3
33 | OC(CNC1CCOCC1)c1ccc(Cl)c(F)c1 (stereo unspecified) | -1.12
34 | CC(C)c1nnc2n1CCN(C(=O)c1cnc(C3CC3)s1)C2 | 4.87
35 | Nc1ccnn1C1CCN(Cc2ccccc2)C1 (stereo unspecified) | 6.36
36 | CN(Cc1cncs1)C1CCN(C(=O)OC(C)(C)C)CC1 | 5.94
37 | COCC(NC(=O)c1ccc(O)nc1)c1ccc(C)o1 (stereo unspecified) | 4.96
38 | CN(CCOCC1CC1)C(=O)Cn1cccc(C(F)(F)F)c1=O | -6.96
39 | CC(=O)OCC1CCCCN1C(=O)c1ccc(Cn2ccnc2)o1 (stereo unspecified) | -54.5
40 | Cc1ccc(C)c(CS(=O)(=O)CC(=O)N(C)Cc2cccc(F)c2)c1 | 4.42
41 | CC(C(=O)NC1CC1)S(=O)(=O)Cc1csc(-c2cccs2)n1 (stereo unspecified) | 9.02
42 | COc1cc(C)c(CNC(C)c2csc(C3CC3)n2)cc1OC (stereo unspecified) | -2.21
43 | O=C1OCCC1N1CCN(c2ccc(O)cc2)CC1 (stereo unspecified) | -1.29
44 | O=C(CN1CCCC(O)C1)NC(=O)NCc1cccs1 (stereo unspecified) | 0.795
45 | COCCN1C(=O)CC[C@@H]2[C@H]1CCN2S(=O)(=O)c1cccs1 | -87.2
46 | N#Cc1ccc(C(=O)N2CCc3c(COCC4CC4)cncc3C2)cc1 | -98.8

Row | SMILES | cytotoxicity at 10 µM [%]
47 | Cc1cccc(CN2CCC3(CC2)COC(COCC2CC2)C3)n1 (stereo unspecified) | -108
48 | Cc1nc(-c2nc(C(=O)NC3CC3)c3ccccn23)cn1C(C)C | -103
49 | Cc1cc(C(F)(F)F)nc(CNc2cc(C)nc3cc(C)nn23)n1 | 9.29
50 | Cc1cc(C(F)(F)F)nc(CCNc2nc(C)nc3sccc23)n1 | 9.46
51 | COCCN(Cc1ccc(C)cc1)Cc1nccn1C | -63.3
52 | COc1cccc2c1OCC(C(=O)NCCc1nnc(N)s1)C2 (stereo unspecified) | -33.4
53 | CC(C)c1nnc2sc(CC3CN(Cc4ccccc4)CCO3)nn12 (stereo unspecified) | -2.66
54 | Cc1ccc(OC2(C(=O)O)CCN(C(=O)c3ccoc3C)CC2)cn1 | -1.56
55 | CCCn1cc(C(=O)NC(C)c2c(C)nn(CC)c2C)c(C)n1 (stereo unspecified) | 5.31
56 | COc1nc2c(cc1C(=O)NCc1nc(CSC)no1)CCC2 | -11.7
57 | Cc1n[nH]c(C)c1CCNC(=O)Nc1ccc(S(C)(=O)=O)cc1 | -5.01
58 | Cc1c(C(=O)N2CCN(C)[C@@H]3CS(=O)(=O)C[C@@H]32)[nH]c2ccc(F)cc12 | -9.2
59 | O=C(c1ccc[nH]1)N1CCc2cc(S(=O)(=O)N3CCOCC3)ccc2C1 | -3.44
60 | COc1ccc(CN2CC(=O)N(c3ccc(C)cc3)CC2C)cc1O (stereo unspecified) | 4.84
61 | Cc1cnc(C(=O)N2CCNCC2C(=O)NCc2ccncc2)cn1 (stereo unspecified) | 0.89
62 | CCNC(=O)C1CN(Cc2c(-c3cc(C)on3)nn(C)c2Cl)CCO1 (stereo unspecified) | -4.37
63 | COCCN1CCCC(O)(CN2CCCN(c3ncccn3)CC2)C1=O (stereo unspecified) | -3.95
64 | Cn1nccc1NC(=O)Cn1ccc(-c2ccc3c(c2)OCO3)n1 | -6.74
65 | Cn1ccc2ccc(C(=O)N3CCC[C@H]3C(=O)N3CCOCC3)cc21 | -0.829
66 | Cc1sc2nc(CCN)nc(N(C)CCCC3CCCO3)c2c1C (stereo unspecified) | -6.01
67 | CCc1ncc(C(=O)NCCN(C)S(C)(=O)=O)cn1 | 4.03
68 | CCCn1ccnc1CNC(=O)C1COc2cc(OC)ccc2C1 (stereo unspecified) | 1.61
69 | FC(F)(F)CCc1ccnc(NC2CCOC2)n1 (stereo unspecified) | 16.4

Row | SMILES | cytotoxicity at 10 µM [%]
70 | CC(C)c1nc(Cn2cncn2)n(-c2ccccn2)n1 | -1.03
71 | COc1cc(C)cc(C(C(=O)O)N(C)Cc2ccncc2C)c1OC (stereo unspecified) | 0.231
72 | COc1cccc(OCC2CCCN(C(=O)c3cnc(C)nc3O)C2)c1 (stereo unspecified) | -15.8
73 | CCCc1n[nH]cc1C(=O)N1CCC(c2nccn2CCOC)CC1 | -15.3
74 | CCn1cc(CN(C)S(=O)(=O)c2cnn(CC)c2C)c(C)n1 | 3.13
75 | O=C(NCCn1ccnc1)c1ccn(-c2ccc(F)cc2)n1 | -1.03
76 | CCc1noc(CN2CCN(C(=O)c3ccccc3F)CC2)n1 | -23.2
77 | Cc1nn(-c2ccccc2)cc1C(=O)N1CCCC1c1cnn(C)c1 (stereo unspecified) | -1.86
78 | Cc1nn(CC(C)C)c(N(C)C)c1CNCc1ccnn1C | -22.3
79 | CC(C)c1cc(NC(=O)CNC2CCCN(c3cccnn3)C2)on1 (stereo unspecified) | -1.79
80 | O=C(Cc1noc2ccccc12)N1CCC(Nc2cccnn2)CC1 | -7.85
81 | Cc1nccn1C1CCCN(C(=O)c2cccc(-n3cccc3)c2)C1 (stereo unspecified) | -23
82 | COc1c(CNCc2ccc(CS(C)(=O)=O)cc2)c(C)nn1C | -4.47
83 | O=C(CSCc1ccncc1)NCc1csc(Br)c1 | -6.57
84 | Cc1cnn(CC2CCCN2C(=O)c2nccnc2N)c1 (stereo unspecified) | -27.6
85 | COc1ccccc1CC1CCCN(CCC(N)=O)C1 (stereo unspecified) | -5.06
86 | CN(Cc1ncc(-c2ccccc2)o1)C1CCCN(c2cccnn2)C1 (stereo unspecified) | -29.1
87 | CCc1c(C(=O)N2CCN(c3ncccn3)CC2)cnn1C(C)(C)C | -1.91
88 | CN(CC(=O)N1CCC(Oc2ccccc2)CC1)c1cnccn1 | 2.12
89 | Cc1ncc2c(n1)CN(Cc1nnc(Cc3ccccc3)o1)CC2 | 1.13
90 | c1sc(C2CCCC2)nc1CN1CCn2c(nnc2C2CC2)C1 | -1.62
91 | Cc1ccc(NC2CCN(C(=O)CC3CCCO3)CC2)nn1 (stereo unspecified) | -10.5
92 | O=C(CN1CCC(c2cccc(F)c2)C1)NCc1ccco1 (stereo unspecified) | -7.88

Row | SMILES | cytotoxicity at 10 µM [%]
93 | O=C(CN1CCCCC1Cn1cncn1)NCCc1ccc(F)cc1 (stereo unspecified) | -1.65
94 | OC(CN1CCC(c2ccn[nH]2)CC1)c1cccc(F)c1 (stereo unspecified) | -7.64
95 | Cc1ccccc1CC(=O)N(C)C1CCN(c2ccccn2)CC1 | -2.74
96 | CCCc1noc(CN2CCCC2c2c(C)nn(C)c2OC)n1 (stereo unspecified) | 9.94
97 | Cc1cnn(C2CCCN(C(=O)c3cccc(Cn4ccnc4)c3)C2)c1 (stereo unspecified) | -1.03
98 | CCc1nccn1C1CCCN(C(=O)c2cc3nc(C)ccc3o2)C1 (stereo unspecified) | -15.5
99 | CC(C)c1nnc2n1CCN(C(=O)c1ccc(-n3cnnc3)cc1)C2 | -11.5
100 | O[C@@H]1CN(Cc2cccc(F)c2)CC[C@H]1NCc1ccccn1 | -1.6
101 | OC1(c2ccc(F)cc2)CCN(Cc2ccccc2N2CCCC2)CC1 | 20.5
102 | CNC(=O)CN1CCOCC2(CCCN(CCc3ccccc3)C2)C1 (stereo unspecified) | 0.0221
103 | CC1c2ncc(Cn3cccn3)n2CCN1S(C)(=O)=O (stereo unspecified) | -99.2
104 | C1CC(CN2CCc3c(nnn3CC3CC3)C2COCC2CC2)C1 (stereo unspecified) | 7.61
105 | O=C(NC1CC1)N1CCC2(CC1)CC(N1CCOCC1)c1ccccc12 (stereo unspecified) | -109
106 | CN1CC[C@]2(CN(CC3CCOCC3)C[C@H]2c2ccccc2)C1=O | -1.18
107 | COc1c(CNCc2cccc(Cn3ccnc3C)c2)c(C)nn1C | 23.8
108 | O=C(NCC1COCc2c(-c3cccnc3)nnn2C1)c1cccs1 (stereo unspecified) | 2.93
109 | CN(C)CC1[C@H]2CN(C(=O)c3cc(=O)[nH]c4ccc(F)cc34)C[C@@H]12 (stereo partly specified) | -6.68
110 | COC1[C@@H]2CC[C@H]1CN(c1nc(C)nc3ccsc13)C2 (stereo partly specified) | 18
111 | COc1ccc(-n2cc3nc(N)[nH]cc-3c2=O)cc1Cl | 17.7
